From PMC4586255 (DNA repair, 2010)

Legend:
[1] = test system: PCNA replication foci in NIH3T3 cells; format: cell-based, murine
Outline: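 Murine NIH3T3 cells were kept in DMEM with 10% FBS and penicillin/streptomycin at 37 °C, 10% CO₂. Cells (2*10⁵ per glass-bottom dish) were seeded 24 h before ExGen500 co-transfection with 3 μg total plasmid (CFP-PCNA plus YFP fusion). Confocal imaging at 24–48 h. Co-transfected cells were counted and binned by pattern, e.g. "no foci" (diffuse CFP-PCNA, diffuse nuclear YFP).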

hMLH1 = assay: Interaction of hEXO1 variants with hMLH1; format: binding, human; settings: GST-hMLH1 pull-down, 35S-labeled IVTT protein; Fig. S1

B1: YFP-hEXO1-S702X: COOH-terminally truncated version of YFP-hEXO1, truncated from amino acid 702 (protein, UniProt Q9UQ84 1-701, looked up, fragment)
chain: MGIQGLLQFIKEASEPIHVRKYKGQVVAVDTYCWLHKGAIACAEKLAKGEPTDRYVGFCMKFVNMLLSHGIKPILVFDGCTLPSKKEVERSRRERRQANLLKGKQLLREGKVSEARECFTRSINITHAMAHKVIKAARSQGVDCLVAPYEADAQLAYLNKAGIVQAIITEDSDLLAFGCKKVILKMDQFGNGLEIDQARLGMCRQLGDVFTEEKFRYMCILSGCDYLSSLRGIGLAKACKVLRLANNPDIVKVIKKIGHYLKMNITVPEDYINGFIRANNTFLYQLVFDPIKRKLIPLNAYEDDVDPETLSYAGQYVDDSIALQIALGNKDINTFEQIDDYNPDTAMPAHSRSHSWDDKTCQKSANVSSIWHRNYSPRPESGTVSDAPQLKENPSTVGVERVISTKGLNLPRKSSIVKRPRSAELSEDDLLSQYSLSFTKKTKKNSSEGNKSLSFSEVFVPDLVNGPTNKKSVSTPPRTRNKFATFLQRKNEESGAVVVPGTRSRFFCSSDSTDCVSNKVSIQPLDETAVTDKENNLHESEYGDQEGKRLVDTDVARNSSDDIPNNHIPGDHIPDKATVFTDEESYSFESSKFTRTISPPTLGTLRSCFSWSGGLGDFSRTPSPSPSTALQQFRRKSDSPTSLPENNMSDVSQLKSEESSDDESHPLREEACSSQSQESGEFSLQSSNASKLSQCSSKDSD
modifications: N-terminal YFP tag
Small foci (CFP-PCNA) ([1]; CFP channel (CFP-PCNA) in cells co-expressing the hEXO1 protein, early S-phase foci, 50 co-transfected cells): 18%
Large foci (CFP-PCNA) ([1]; CFP channel (CFP-PCNA) in cells co-expressing the hEXO1 protein, late S-phase foci, 50 co-transfected cells): 8%
Mid Foci (CFP-PCNA) ([1]; CFP channel (CFP-PCNA) in cells co-expressing the hEXO1 protein, mid S-phase foci, 50 co-transfected cells): 20%
foci formation and co-localization with PCNA during S-phase ([1]; NIH3T3 cells co-transfected with CFP-PCNA, 24–48 h): none of the variant proteins were able to form foci or co-localize with PCNA during S-phase
sub-cellular localization ([1]; NIH3T3 cells, confocal imaging): strictly nuclear
hMLH1 interaction (hMLH1): sustain partial hMLH1 interaction

B2: hEXO1-Δ423–507: internal deletion variant (protein)
chain: MGIQGLLQFIKEASEPIHVRKYKGQVVAVDTYCWLHKGAIACAEKLAKGEPTDRYVGFCMKFVNMLLSHGIKPILVFDGCTLPSKKEVERSRRERRQANLLKGKQLLREGKVSEARECFTRSINITHAMAHKVIKAARSQGVDCLVAPYEADAQLAYLNKAGIVQAIITEDSDLLAFGCKKVILKMDQFGNGLEIDQARLGMCRQLGDVFTEEKFRYMCILSGCDYLSSLRGIGLAKACKVLRLANNPDIVKVIKKIGHYLKMNITVPEDYINGFIRANNTFLYQLVFDPIKRKLIPLNAYEDDVDPETLSYAGQYVDDSIALQIALGNKDINTFEQIDDYNPDTAMPAHSRSHSWDDKTCQKSANVSSIWHRNYSPRPESGTVSDAPQLKENPSTVGVERVISTKGLNLPRKSSIVKRPRSCSSDSTDCVSNKVSIQPLDETAVTDKENNLHESEYGDQEGKRLVDTDVARNSSDDIPNNHIPGDHIPDKATVFTDEESYSFESSKFTRTISPPTLGTLRSCFSWSGGLGDFSRTPSPSPSTALQQFRRKSDSPTSLPENNMSDVSQLKSEESSDDESHPLREEACSSQSQESGEFSLQSSNASKLSQCSSKDSDSEESDCNIKLLDSQSDQTSKLRLSHFSKKDTPLRNKVPGLYKSSSADSLSTTKIKPLGPARASGLSKKPASIQKRKHHNAENKPGLQIKLNELWKNFGFKKDSEKLPPCKKPLSPVRDNIQLTPEAEEDIFNKPECGRVQRAIFQ
modifications: 35S-cysteine label; left off: myc, C-terminal, state not stated | His6, C-terminal, state not stated
hMLH1 interaction (hMLH1): sustain partial hMLH1 interaction
